Reference: ChEMBL document CHEMBL4028872, “Structure-Activity Relationship, Pharmacological Characterization, and Molecular Modeling of Noncompetitive Inhibitors of the Betaine/γ-Aminobutyric Acid Transporter 1 (BGT1)” (J Med Chem, 2017)
pIC50: −log10 of the molar value.

Legend:
Assay type in all cases: cell-based
[1] = molecular target: Sodium- and chloride-dependent betaine transporter (Homo sapiens, UniProt P48065, I386M); test: Inhibition of human BGT1 I386M mutant expressed in tsA201 cells assessed as reduction in [3H]GABA uptake after 3 mins by scintillation counting method
Sequence of Sodium- and chloride-dependent betaine transporter (Homo sapiens, UniProt P48065, I386M) (P48065 whole entry I386M): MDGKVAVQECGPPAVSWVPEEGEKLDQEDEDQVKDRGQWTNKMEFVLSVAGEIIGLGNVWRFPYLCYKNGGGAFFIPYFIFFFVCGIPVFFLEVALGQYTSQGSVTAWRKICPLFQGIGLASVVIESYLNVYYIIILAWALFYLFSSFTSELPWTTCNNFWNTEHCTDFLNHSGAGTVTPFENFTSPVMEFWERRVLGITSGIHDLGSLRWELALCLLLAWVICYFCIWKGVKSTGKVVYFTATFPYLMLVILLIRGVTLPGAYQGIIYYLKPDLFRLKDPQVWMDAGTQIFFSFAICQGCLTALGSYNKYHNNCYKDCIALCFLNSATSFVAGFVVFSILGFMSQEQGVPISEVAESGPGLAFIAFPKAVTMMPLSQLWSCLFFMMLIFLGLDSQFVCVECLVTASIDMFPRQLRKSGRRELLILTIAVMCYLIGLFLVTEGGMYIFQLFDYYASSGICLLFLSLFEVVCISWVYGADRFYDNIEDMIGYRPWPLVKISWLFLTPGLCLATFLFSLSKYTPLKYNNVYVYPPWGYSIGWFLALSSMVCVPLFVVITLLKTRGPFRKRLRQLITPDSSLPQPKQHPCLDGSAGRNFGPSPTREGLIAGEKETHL
Method in brief: (§1)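 Site-directed mutant transporters transiently transfected (PolyFect) into tsA201 cells, plated and used about 24 h later. Cells were washed with HBSS containing 20 mM HEPES, 1 mM CaCl2 and 1 mM MgCl2, pH 7.4. IC50 was taken from variable-slope sigmoidal fits. Triplicates, at least three independent experiments.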

[2] = molecular target: Sodium- and chloride-dependent betaine transporter (Homo sapiens, UniProt P48065, C382T); test: Inhibition of human BGT1 C382T mutant expressed in tsA201 cells assessed as reduction in [3H]GABA uptake after 3 mins by scintillation counting method; method in brief: as §1
Sequence of Sodium- and chloride-dependent betaine transporter (Homo sapiens, UniProt P48065, C382T) (P48065 whole entry C382T): as the sequence (P48065 whole entry I386M) above, with C382T, M386I counted along it

[3] = molecular target: Sodium- and chloride-dependent betaine transporter (Homo sapiens, UniProt P48065, I340V); test: Inhibition of human BGT1 I340V mutant expressed in tsA201 cells assessed as reduction in [3H]GABA uptake after 3 mins by scintillation counting method; method in brief: as §1
Sequence of Sodium- and chloride-dependent betaine transporter (Homo sapiens, UniProt P48065, I340V) (P48065 whole entry I340V): as the sequence (P48065 whole entry I386M) above, with I340V, M386I counted along it

[4] = molecular target: Sodium- and chloride-dependent betaine transporter (Homo sapiens, UniProt P48065, F367Y); test: Inhibition of human BGT1 F367Y mutant expressed in tsA201 cells assessed as reduction in [3H]GABA uptake after 3 mins by scintillation counting method; method in brief: as §1
Sequence of Sodium- and chloride-dependent betaine transporter (Homo sapiens, UniProt P48065, F367Y) (P48065 whole entry F367Y): as the sequence (P48065 whole entry I386M) above, with F367Y, M386I counted along it

[5] = molecular target: Sodium- and chloride-dependent betaine transporter (Homo sapiens, UniProt P48065, F295Y); test: Inhibition of human BGT1 F295Y mutant expressed in tsA201 cells assessed as reduction in [3H]GABA uptake after 3 mins by scintillation counting method; method in brief: as §1
Sequence of Sodium- and chloride-dependent betaine transporter (Homo sapiens, UniProt P48065, F295Y) (P48065 whole entry F295Y): as the sequence (P48065 whole entry I386M) above, with F295Y, M386I counted along it

Work on `O=C(NC1CCN(Cc2ccccc2)CC1)c1ccc(Cl)cc1Cl` yielded a pIC50 [1] of 5.15, a pIC50 [2] of 4.82 and a pIC50 ([3]; read-out: IC50) of 5.10. It also gave an IC50 ([3]; read-out: pIC50 (converted)) of 5.89 µM, a pIC50 ([4]; read-out: IC50) of 5.30 and an IC50 ([4]; read-out: pIC50 (converted)) of 6.03 µM. For the same compound, the pIC50 ([5]; read-out: IC50) was 5.30 and the IC50 ([5]; read-out: pIC50 (converted)) was 4.07 µM.
